Reference: PMC8099784 (Redox Biology, 2021)
Read-outs that look alike come from different tables or passages of the source. Values belong to the molecule of their own block, whether it stands above or below them. Peptide text beside a SMILES is read from it. * marks the point of attachment. Cbz = O=C(OCc1ccccc1)*; CH2F = FC*

Key:
[1] = tested on: HepG2; assay: MTT cell viability assay, HepG2 cells; assay type: cell-based, human; settings: for effect on 23-induced cell morphological changes and cell viability: HepG2, 10 μM pretreated 1 h; for effect of caspase inhibitors on the effects of 23 on cell viability: HepG2, pretreated 2 h (Z-VAD-FMK 10 μM, Ac-DEVD-CHO 50 μM, Z-LEHD-FMK TFA 20 μM)
Summary of the method: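 HepG2 at 5 × 10^3 cells/well, overnight, in RPMI 1640 with 10% FBS. Dose series for 24 h, or 2.5 μM for 24 h after pretreatment: MitoQ 1 μM for 1 h; Fer-1, DFO or Z-VAD-FMK 10 μM for 1 h; or Z-VAD-FMK 10 μM, Ac-DEVD-CHO 50 μM or Z-LEHD-FMK 20 μM for 2 h. MTT 4 h, DMSO, 570 nm. Morphology imaged by inverted microscopy.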

[2] = tested on: HepG2 cells; assay: ROS detection by DCFH-DA, HepG2; assay type: cell-based, human; settings: then 2.5 μM 23 for 24 h
Summary of the method: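 Cells seeded at 1.6 × 10^5 per well and exposed to treatment; HepG2 variants used MitoQ 1 μM for 1 h or a caspase-inhibitor pretreatment before 2.5 μM for 24 h. Trypsinized cells incubated 30 min in PBS with 10 μM DCFH-DA. Green fluorescence read on the FL1 flow-cytometry channel.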

[3] = tested on: HepG2 cells; assay: Mitochondrial membrane potential; assay type: cell-based, human; settings: HepG2, 10 μM pretreated 2 h, then 2.5 μM 23 for 24 h
Summary of the method: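 Cells seeded at 1.6 × 10^5 per well and exposed to treatment. Loaded with JC-1 for 1 h at 37 °C, washed twice in PBS, then held in serum-free medium. Red/green fluorescence ratio measured by flow cytometry.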

[4] = tested on: HepG2 cells; assay: C11-BODIPY lipid peroxidation assay, HepG2; assay type: cell-based, human; settings: HepG2, 10 μM pretreated 1 h, then 2.5 μM 23 for 24 h
Summary of the method: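 HepG2, 1.6 × 10^5 cells/well. Treated at 1.25, 2.5 or 5 μM for 24 h, or 2.5 μM for 0–24 h; some wells pretreated 1 h with Fer-1, DFO or Z-VAD-FMK (each 10 μM). Trypsinized cells stained in PBS with 1.5 μM C11-BODIPY, 15 min, 37 °C; FL1 flow cytometry. Mean ± SD, n = 3.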

[5] = tested on: HBE; assay: MTT cell viability assay, HBE normal lung cells; assay type: cell-based, human; settings: read-out: IC50 (μM) HBE
Summary of the method: (§1)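 Cells kept in RPMI 1640 with 10% FBS and penicillin/streptomycin at 37 °C, 5% CO2. Seeded at 5 × 10^3 cells/well overnight, exposed to a concentration series for the stated time. MTT (5 mg/mL) added for 4 h, crystals dissolved in DMSO, absorbance read at 570 nm. Normalized to DMSO vehicle; three independent runs; IC50 by curve fitting.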

[6] = tested on: 7860; assay: MTT cell viability assay, 7860 cells; assay type: cell-based, human
Summary of the method: as §1

[7] = molecular target: T1, Human Prdx I (Homo sapiens, UniProt Q06830); assay: Peroxidase activity of recombinant Prdx I; assay type: biochemical; settings: Amplex Red probe, Fig. 4H
T1 sequence (Q06830 1-199): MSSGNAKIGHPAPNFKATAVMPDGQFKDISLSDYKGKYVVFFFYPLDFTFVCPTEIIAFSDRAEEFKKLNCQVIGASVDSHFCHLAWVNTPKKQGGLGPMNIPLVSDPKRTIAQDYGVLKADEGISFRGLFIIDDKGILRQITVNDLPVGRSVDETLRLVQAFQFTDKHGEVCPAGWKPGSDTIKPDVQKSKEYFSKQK
Summary of the method: (§2)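 Human Prdx I or II cloned in pET28a, expressed in E. coli BL21, purified. In 50 mM sodium phosphate pH 7.4, enzyme (30 μM solution) preincubated with compound 30 min at RT. H2O2 (10 μM solution) added for 10 min, then Amplex Red (50 μM solution) with HRP (1 U/mL solution) for 10 min. Fluorescence ex 535/em 595 nm; n = 3.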

[8] = molecular target: T2, Human Prdx II (Homo sapiens, UniProt P32119); assay: Peroxidase activity of recombinant Prdx II; assay type: biochemical; settings: Amplex Red probe, Fig. 4I
T2 sequence (P32119 1-198): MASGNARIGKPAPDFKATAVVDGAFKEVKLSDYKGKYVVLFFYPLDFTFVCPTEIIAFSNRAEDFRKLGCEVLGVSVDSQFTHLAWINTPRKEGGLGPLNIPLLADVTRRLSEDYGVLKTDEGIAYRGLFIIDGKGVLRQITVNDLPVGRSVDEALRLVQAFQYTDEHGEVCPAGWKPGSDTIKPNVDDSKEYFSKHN
Summary of the method: as §2

[9] = tested on: A2780; assay: MTT cell viability assay, A2780 cells; assay type: cell-based; settings: Homo sapiens, A2780, read-out: IC50 (μM) A2780
Summary of the method: as §1

[10] = tested on: A549; assay: MTT cell viability assay, A549 cells; assay type: cell-based; settings: Homo sapiens, A549, read-out: IC50 (μM) A549
Summary of the method: as §1

SMILES: COC(=O)C[C@H](NC(=O)[C@H](C)NC(=O)[C@@H](NC(=O)OCc1ccccc1)C(C)C)C(=O)CF [Z-VAD-FMK] (Cbz-Val-Ala-Asp(OMe)-CH2F)
effect on 23-induced cell morphological changes and cell viability ([1]; then 2.5 μM 23 for 24 h, MTT): markedly blocked | effect of caspase inhibitors on the effects of 23 on cell viability ([1]; then 2.5 μM 23 for 24 h): partially reversed | effect on the changes in ROS caused by 23 ([2]; HepG2, 10 μM pretreated 2 h): no effect | effect on the changes in MMP caused by 23 [3]: no effect

SMILES: CC(=O)N(O)CCCCCNC(=O)CCC(=O)N(O)CCCCCNC(=O)CCC(=O)N(O)CCCCCN [DFO]
effect on 23-induced cell morphological changes and cell viability ([1]; then 2.5 μM 23 for 24 h, MTT): markedly blocked | effect on 23-induced lipid peroxidation [4]: attenuated

SMILES: CC(=O)N[C@@H](CC(=O)O)C(=O)N[C@@H](CCC(=O)O)C(=O)N[C@H](C(=O)N[C@H](C=O)CC(=O)O)C(C)C [Ac-DEVD-CHO]
effect of caspase inhibitors on the effects of 23 on cell viability ([1]; then 2.5 μM 23 for 24 h): partially reversed

SMILES: CCOC(=O)c1ccc(NC2CCCCC2)c(N)c1 [Fer-1]
effect on 23-induced cell morphological changes and cell viability ([1]; then 2.5 μM 23 for 24 h, MTT): markedly blocked | effect on 23-induced lipid peroxidation [4]: attenuated

SMILES: N.N.[Cl][Pt][Cl] [Cisplatin]
IC50 ([1]; read-out: IC50 (μM) HepG2, cytotoxicity, MTT, mean ± SD): 8.5 ± 0.4 µM | IC50 ([5]; cytotoxicity, MTT, normal lung cell line, mean ± SD): 9.2 ± 1.4 µM | IC50 ([6]; read-out: IC50 (μM) 7860, cytotoxicity, MTT, mean ± SD): 13.5 ± 1.3 µM

SMILES: COC1=C(OC)C(=O)C(CCCCCCCCCC[P+](c2ccccc2)(c2ccccc2)c2ccccc2)=C(C)C1=O [MitoQ]
effect on 23-induced cell viability inhibition ([1]; HepG2, pretreated 1 μM 1 h, then 2.5 μM 23 for 24 h, MTT): reversed | effect on 23-induced ROS accumulation ([2]; HepG2, pretreated 1 μM 1 h): reversed

IC50 ([1]; Homo sapiens, HepG2, read-out: IC50 (μM) HepG2): 7.3 ± 0.8 µM | peroxidase activity of recombinant Prdx I [7]: effectively inhibited | peroxidase activity of recombinant Prdx II [8]: effectively inhibited | IC50 [9]: 5.4 ± 0.9 µM | IC50 [10]: 8.5 ± 1 µM
SMILES: C=C1C(=O)[C@]23C[C@H]1C[C@H](OC(C)=O)[C@H]2[C@]1(C)[C@@H](OC(C)=O)C[C@H](O)C(C)(C)[C@H]1C(=O)[C@@H]3OC(C)=O [Adenanthin]
IC50 ([5]; Homo sapiens, HBE): 7.7 ± 1.1 µM | IC50 ([6]; Homo sapiens, 786-0, read-out: IC50 (μM) 7860): 5.5 ± 0.6 µM

SMILES: COC(=O)CC[C@H](NC(=O)[C@H](CC(C)C)NC(=O)OCc1ccccc1)C(=O)N[C@@H](Cc1cnc[nH]1)C(=O)N[C@@H](CC(=O)OC)C(=O)CF.O=C(O)C(F)(F)F [Z-LEHD-FMK TFA] (Cbz-LE(OMe)HD(OMe)-CH2F)
effect of caspase inhibitors on the effects of 23 on cell viability ([1]; then 2.5 μM 23 for 24 h): partially reversed
